Assay results published in ChEMBL document CHEMBL4052722, “Virtual screening, synthesis and biological evaluation of DNA intercalating antiviral agents” (Bioorg Med Chem Lett, 2017).
The source made the active and inactive calls. No cut-off for these calls is given here.

How the values were obtained:
[1] = Cytotoxicity against African green monkey CV1 cells assessed as cell viability at 0.1 to 100 uM preincubated for 4 hrs measured after 24 hrs by MTT assay relative to control; assay type: cell-based, CV-1; details: chlorocebus aethiops, read-out: Activity
Procedure, shortened: (§1)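 CV-1 cells were exposed to test samples at 0.1, 10 and 100 μM. Viability was read by MTT assay.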

[2] = Cytotoxicity against African green monkey CV1 cells assessed as reduction in cell viability preincubated for 4 hrs measured after 24 hrs by MTT assay relative to control; assay type: cell-based, CV-1; details: chlorocebus aethiops; procedure, shortened: as §1
Bos taurus = species: Bos taurus; assay: Displacement of ethidium bromide from calf thymus DNA by fluorescence binding assay
[3] = tested on: Vesicular stomatitis virus; assay: Antiviral activity against Vesicular stomatitis virus at 0.2 to 620 uM after 24 hrs post infection relative to control; assay type: functional
[4] = Cytotoxicity against African green monkey CV1 cells assessed as viable cells at 1 uM after 110 hrs by real-time cell analysis relative to control; assay type: cell-based, CV-1; details: chlorocebus aethiops, read-out: Activity
Procedure, shortened: (§2)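 CV-1 cell viability was monitored in real time on an xCelligence Real-Time Cell Analyzer. This ran in parallel with the plaque-forming assay, in which cells were pre-incubated with the compounds for 4 h before infection.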

[5] = Cytotoxicity against African green monkey CV1 cells assessed as viable cells at 10 uM after 110 hrs by real-time cell analysis relative to control; assay type: cell-based, CV-1; details: chlorocebus aethiops, read-out: Activity; procedure, shortened: as §2
[6] = Selectivity index, ratio of CC50 for African green monkey CV1 cells to IC50 for Vaccinia virus LIVP harboring GFP infected in African green monkey CV1 cells; assay type: toxicity; details: read-out: Ratio CC50/IC50
L929 = assay: Induction of IFN-alpha activity in mouse L929 cells infected with Encephalomyocarditis virus at 10 uM preincubated with cells for overnight followed by viral infection by optical microscopic analysis; assay type: functional, cell-based
[7] = Cytotoxicity against African green monkey CV1 cells assessed as viable cells at 30 uM after 110 hrs by real-time cells analysis relative to control; assay type: cell-based, CV-1; details: chlorocebus aethiops, read-out: Activity; procedure, shortened: as §2
[8] = Cytotoxicity against African green monkey CV1 cells assessed as viable cells at 50 uM after 110 hrs by real-time cell analysis relative to control; assay type: cell-based, CV-1; details: chlorocebus aethiops, read-out: Activity; procedure, shortened: as §2
[9] = Cytotoxicity against African green monkey CV1 cells assessed as viable cells at 5 uM after 110 hrs by real-time cell analysis relative to control; assay type: cell-based, CV-1; details: chlorocebus aethiops, read-out: Activity; procedure, shortened: as §2

SMILES | viability at 24 h, up to 100 µM [1] | CC50 at 24 h [2] | log Ka (Bos taurus) | Activity [3] | viability at 110 h, 1 µM [4] | viability at 110 h, 10 µM [5] | selectivity ratio [6] | Activity (L929) | viability at 110 h, 30 µM [7] | viability at 110 h, 50 µM [8] | viability at 110 h, 5 µM [9]
O=C(Cn1c2ccccc2c2nc3ccccc3nc21)OCCN1CCCCC1 | 102% | > 100 µM | 5.39 | 50% | – | – | – | – | – | – | –
CN(C)CCCNCCn1c2ccccc2c2nc3ccccc3nc21 | 88% | 50 to 92 µM | 6.76 | 69% | 114% | 110% | 4 | inactive | 75% | – | –
CCCCN(C)CCn1c2ccccc2c2nc3ccccc3nc21 | 92% | > 100 µM | 5.93 | 75% | – | – | – | – | – | – | –
CN(C)CCNC(=O)Cn1c2ccccc2c2nc3ccccc3nc21 | 94% | > 100 µM | 5.38 | 82% | – | – | – | – | – | – | –
c1ccc2nc3c(nc2c1)c1ccccc1n3CCNCCN1CCCCC1 | 113% | > 100 µM | 6.85 | 52% | – | – | – | – | – | – | –
c1ccc2nc3c(nc2c1)c1ccccc1n3CCNCCCN1CCOCC1 | 79% | 50 to 81 µM | 6.72 | 52% | 107% | 110% | 4 | inactive | 75% | – | –
CN(C)CCNCCn1c2ccccc2c2nc3ccccc3nc21 | 99% | > 100 µM | 6.83 | 42% | – | – | – | – | – | – | –
CN(C)CCOC(=O)CCCn1c2ccccc2c2nc3ccccc3nc21 | 94% | 100 µM | 5.56 | 75% | – | – | – | – | – | – | –
O=C(Cn1c2ccccc2c2nc3ccccc3nc21)NCCCN1CCOCC1 | 102% | > 100 µM | 5.32 | 60% | – | – | – | – | – | – | –
O=C(CCCn1c2ccccc2c2nc3ccccc3nc21)OCCN1CCOCC1 | 102% | > 100 µM | 5.7 | 80% | – | – | – | – | – | – | –
O=C(Cn1c2ccccc2c2nc3ccccc3nc21)NCCN1CCOCC1 | 109% | > 100 µM | 5.13 | 50% | – | – | – | – | – | – | –
CN1CCN(CCn2c3ccccc3c3nc4ccccc4nc32)CC1 | 82% | 50 µM | 5.87 | 85% | – | – | – | – | – | – | –
COc1ccc2c(c1)c1nc3ccccc3nc1n2CCN1CCCCC1 | 79% | 100 to 170 µM | – | – | 108% | 96.9% | 34 | inactive | – | 75.6% | –
CCN(CC)CCCNCCn1c2ccccc2c2nc3ccccc3nc21 | 74% | 30 to 50 µM | 6.87 | 53% | 97.1% | 125% | – | – | – | 17.2% | 125%
CCN(CC)CCNC(=O)Cn1c2ccccc2c2nc3ccccc3nc21 | 100% | > 100 µM | 5.03 | 75% | – | – | – | – | – | – | –
CN(C)CCCNC(=O)Cn1c2ccccc2c2nc3ccccc3nc21 | 84% | 100 to 500 µM | 5.2 | 50% | 104% | 131% | 50 | inactive | – | 90% | –
CN(C)CCCOC(=O)Cn1c2ccccc2c2nc3ccccc3nc21 | 87% | 100 µM | 5.28 | 100% | – | – | – | – | – | – | –
CN(C)CCn1c2ccccc2c2nc3ccccc3nc21 | 62% | 10 µM | 5.93 | 75% | – | – | – | – | – | – | –
